Compounds with a hit are over-represented: about 3.5% of the library has one in this group of screens.
MrgX1 antag – antagonists of human MrgX1 receptor | Q96LB2 | MRGX1-HEK293 calcium flux, Fluo-4, BAM8-22 antagonism; active compounds read low | B-score at 10 µM | hit rate 1.3% among 310,000;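 active = calcium-response B-score plate-corrected more than 3 library SD below zero, starting fluorescence within 5 deviations, no agonist response on first addition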;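 note: peak minus trough fluorescence over baseline after final BAM8-22 challenge near maximal dose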
Target sequence (Q96LB2 whole entry, looked up): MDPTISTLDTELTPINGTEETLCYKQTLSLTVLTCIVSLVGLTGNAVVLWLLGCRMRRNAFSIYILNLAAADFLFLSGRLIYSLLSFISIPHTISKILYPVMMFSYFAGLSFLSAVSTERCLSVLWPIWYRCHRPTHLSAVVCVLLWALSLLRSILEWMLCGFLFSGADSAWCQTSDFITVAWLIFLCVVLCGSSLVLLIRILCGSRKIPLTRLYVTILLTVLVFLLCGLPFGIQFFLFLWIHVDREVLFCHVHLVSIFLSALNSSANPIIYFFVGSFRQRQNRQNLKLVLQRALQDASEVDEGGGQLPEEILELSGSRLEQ
RGS4 inh – human RGS4 inhibition | P49798 | HEK293 M3R/RGS4 inducible, Fluo-4 calcium flux; active compounds read high; triggered by carbachol at its EC20 | B-score at 10 µM | hit rate 0.45% among 310,000 | AID 463165;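 active = B-score, a plate-corrected calcium signal, over three deviations above library mean, with baseline fluorescence within five deviations of library mean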;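 note: RGS4 expression induced by doxycycline in cells with stable M3 receptor; B-score is computed from the integrated fluorescence ratio over baseline after carbachol; higher B-score means a larger calcium signal and so more RGS4 inhibition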
Target sequence (P49798 whole entry, looked up): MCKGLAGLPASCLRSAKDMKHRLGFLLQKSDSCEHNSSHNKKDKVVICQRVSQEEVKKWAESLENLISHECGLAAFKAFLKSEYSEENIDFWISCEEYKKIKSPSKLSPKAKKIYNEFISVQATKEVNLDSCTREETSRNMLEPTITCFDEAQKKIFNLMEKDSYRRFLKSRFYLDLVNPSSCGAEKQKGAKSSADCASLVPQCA
MrgX1 PAM – human MrgX1 positive allosteric modulation, primary screen; Q96LB2; MrgX1-HEK293, Fluo-4 calcium flux, FDSS; active compounds read high; B-score at 10 µM; hit rate 0.63% among 310,000; AID 588675;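 active = plate-corrected calcium response at least 3 library SD above typical, normal starting fluorescence, not activating the receptor alone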;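 note: compound read alongside a low EC10 to EC30 dose of BAM8-22 agonist; peak minus trough fluorescence over baseline measured at the second addition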
MrgX1 agonist – activates human MrgX1 receptor signaling | MrgX1-HEK293 cells, Fluo-4 calcium fluorescence, agonist mode; active compounds read high | B-score at 10 µM | hit rate 0.44% among 310,000 | AID 588627;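 active = calcium response B-score plate-corrected fluorescence ratio at least 3 library SD, with starting fluorescence B-score inside 5 SD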
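Material: HEK293 cells stably expressing human MrgX1 receptor | Quantity: 15,000 cells per well | Times: Cells plated overnight, dye loaded 0.5 h 37 °C, 0.5 h room temperature | Measured by: Kinetic Fluo-4 NW fluorescence of intracellular calcium | Control set: Positive and negative controls per plate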
RGS4 act – RGS4 potentiation or activation; HEK293 M3R/inducible RGS4, carbachol calcium flux Fluo4; active compounds read low; B-score at 10 µM; hit rate 0.92% among 310,000; AID 463111;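 active = B-score of the integrated calcium signal more than 4 SD below the library mean, with starting fluorescence not abnormally high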;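 note: negative B-score means reduced calcium response which marks RGS4 activation or potentiation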
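Assay system: Inducible-RGS4 HEK293 cells carrying M3 receptor | Schedule: Compound preincubation 20 min at room temperature before agonist | Signal: Kinetic calcium fluorescence imaging with Fluo4-AM dye, 2 µM | Read-out basis: B score from integrated fluorescence ratio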
MrgX1 PAM conf – human MrgX1 positive allosteric modulation, re-confirmation | shares compounds with MrgX1 PAM | MrgX1-HEK293, Fluo-4 calcium fluorescence, FDSS | activation (ratio percentage), % at 10 µM | hit rate 13% among 1,200;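 active = ratio at least 3 SD above the weak peptide control, stable starting fluorescence, no direct agonism earlier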;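 note: compound followed by low BAM8-22 agonist challenge near EC20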
HEK293 Ca flux – activity in parental HEK293 cells lacking MrgX1; AID 624111; shares compounds with MrgX1 antag; fluorescence ratio F(max-min)/F0 at 10 µM; Fluo-4 calcium fluorescence, FDSS; hit rate 2% among 4,000;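 active = duplicate-averaged calcium fluorescence ratio at least three times the standard deviation of buffer wells, a nonspecific response in parental cells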
HEK293 Ca counter – activity in parental HEK293 cells without MrgX1; shares compounds with MrgX1 antag; fluorescence ratio F(max-min)/F0 at 10 µM; hit rate 0.4% among 4,000; AID 624114; parental HEK293 calcium flux, Fluo-4 fluorescence ratio; active compounds read high;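 active = calcium fluorescence ratio, averaged over duplicates, at least 3 SD of the buffer-well ratio, meaning a nonspecific response in receptor-free cells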;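 note: untransfected parental HEK293 lacking MrgX1 used as counterscreen for MrgX1 allosteric activators; fluorescence change taken during the second addition on a kinetic imager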
HEK293 Ca cntr2 – MrgX1 activator counter-screen hit in parental HEK293 cells. shares compounds with MrgX1 antag. Fluo-4 calcium fluorescence (FDSS); active compounds read high. fluorescence ratio F(max-min)/F0 at 10 µM. hit rate 8.7% among 4,000. AID 624115;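 active = calcium fluorescence ratio at least three times the spread of buffer wells, meaning a non-specific response in parental cells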
* = called active by the depositor; i = inactive; / = not tested or not shown.

SMILES | MrgX1 antag | RGS4 inh | MrgX1 PAM | MrgX1 agonist | RGS4 act | MrgX1 PAM conf | HEK293 Ca flux | HEK293 Ca counter | HEK293 Ca cntr2
COc1ccccc1CCNC(=O)CSc1ccc(-c2cccs2)nn1 | i | i | 7.93* | i | i | i | i | i | i
CC(CCc1ccc(O)cc1)N1CCC(Oc2ccc(C(=O)N3CCCC3)cc2)CC1 (stereo not drawn) | i | i | i | i | i | / | / | / | /
CCN(CC(=O)Nc1ccc(NC(C)=O)cc1)c1ccc(C(F)(F)F)cn1 | i | i | 9.58* | i | i | i | i | i | i
O=C(Nc1ccccc1C(=O)O)c1cccc(NC(=O)c2ccc(Br)o2)c1 | i | i | 17.1* | i | i | i | i | i | i
CN1C(=O)CSC1=NC12CC3CC(CC(C3)C1)C2 | i | i | 8.17* | i | i | i | i | i | i
CC(=O)OCCCNc1cc(Sc2ccc(C)cc2)c2nonc2c1[N+](=O)[O-] | i | i | i | i | i | / | / | / | /
CCC1(CC)Cc2ccccc2C(N)=C1C#N | i | i | 15* | i | i | i | i | i | i
CC(C)CCn1c(O)c(N=Nc2ccccn2)c2ccccc21 | i | i | i | i | i | / | / | / | /
CC(=O)Nc1ccc(N2CCN(c3ccc(C(F)(F)F)cn3)CC2)nc1 | i | i | i | i | i | / | / | / | /
NS(=O)(=O)c1cccc(NC(=O)CC(NC(=O)c2ccccc2Cl)c2ccccc2)c1 (stereo not drawn) | i | i | i | i | i | / | / | / | /
CCN1CCN(CC(=O)Nc2ccc(Cl)c(Cl)c2)C(=O)C1=O | i | i | 7.65* | i | i | i | i | i | i
CSC1=NSC2=NC(=O)/C(=C\c3ccc(OC(=O)c4ccco4)cc3)C(=N)N12 | i | i | 41.1* | i | i | i | i | i | i
O=C(Nc1cccc(Cl)c1)c1cc(-c2ccco2)on1 | i | i | 7.95* | i | i | i | i | i | i
COc1cccc(N/C(N)=N/c2nc(C(F)(F)F)cc(C(F)(F)F)n2)c1 | i | i | 10* | i | i | i | i | i | i
Cc1ccc2c(=O)cc(C(=O)NC3CCS(=O)(=O)C3)oc2c1C (stereo not drawn) | i | i | i | i | i | / | / | / | /
O=C(O)c1ccc(/C=C2/SC(=S)N(Cc3ccccc3)C2=O)cc1 | i | i | i | i | i | / | / | / | /
CCN1CCc2c(OCc3ccccc3)cccc2C1=O | i | i | 11.4* | i | i | i | i | i | i
Nc1ccc2c(c1)C(=O)c1ccccc1-2 | i | i | i | i | i | / | / | / | /
COc1cc([C@@H]2CC=C(C(=O)O)[C@H](c3ccc(Cl)cc3)N2S(=O)(=O)c2ccc(C)cc2)cc(OC)c1OC | i | / | i | i | / | / | / | / | /
COc1ccc(N(C(=O)COc2cccc(C)c2)S(=O)(=O)c2ccc(C)cc2)cc1 | i | i | 18.4* | i | i | i | i | i | i
O=C(NCCCO)c1nnc(Cc2c(F)cccc2Cl)o1 | i | i | i | i | i | / | / | / | /
Cc1cccn2c(=O)c(C=NCc3ccccc3)c(NCCO)nc12 | i | i | i | i | i | / | / | / | /
CC1(C)Cc2c(sc3nc4n(-c5ccccc5)cnn4c(=O)c23)CO1 | i | i | i | i | i | / | / | / | /
CCCCCCn1nc(C(=O)N(CCOC)c2c(N)n(CCCC)c(=O)[nH]c2=O)c2ccccc2c1=O | i | i | i | i | i | / | / | / | /
CCOC(=O)C1C(=O)NC(c2ccccc2)=NC1c1ccc(OC)cc1 (stereo not drawn) | i | i | 12* | i | i | i | i | i | i

Bioassay records as filed in PubChem.
